Active and inactive are the calls of the source. The calls are words filed in the database; no cut-off is given here.
What was measured:
Mus musculus [1] = assay: Anticonvulsant activity in mouse assessed as protection against subcutaneous pentylenetetrazole-induced seizures at 300 mg/kg, ip after 0.5 hrs; assay type: functional, organism-based; design: dose 300 mg/kg
Mus musculus [2] = assay: Anticonvulsant activity in mouse assessed as protection against subcutaneous pentylenetetrazole-induced seizures at 30 mg/kg, ip after 0.5 hrs; assay type: functional, organism-based; design: dose 30 mg/kg
Mus musculus [3] = assay: Neurotoxicity in mouse at 100 mg/kg, ip after 0.25 hrs by 6Hz psychomotor seizure test; assay type: toxicity, organism-based; design: dose 100 mg/kg, route intraperitoneal; conditions: in vivo
Summary of the method: (§1)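 Mice dosed ip in 30% polyethylene glycol and placed on a rotorod at 6 rpm. An animal is scored toxic if it falls off three times within 1 min.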

Mus musculus [4] = assay: Anticonvulsant activity in mouse assessed as protection against maximal electroshock-induced seizures at 30 mg/kg, ip after 2 hrs; assay type: functional, organism-based; design: dose 30 mg/kg
Summary of the method: (§2)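 Mice dosed ip in 30% polyethylene glycol. Corneas pretreated with 1% tetracaine, then 60 Hz alternating current (50 mA) applied for 0.2 s via corneal electrodes. Protection means absence of the hindlimb tonic extensor component. Scored as number protected/number tested.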

Mus musculus [5] = assay: Anticonvulsant activity in mouse assessed as protection against maximal electroshock-induced seizures at 300 mg/kg, ip after 0.5 hrs; assay type: functional, organism-based; design: dose 300 mg/kg; summary of the method: as §2
Mus musculus [6] = assay: Neurotoxicity in mouse at 100 mg/kg, ip after 1 hrs by 6Hz psychomotor seizure test; assay type: toxicity, organism-based; design: dose 100 mg/kg, route intraperitoneal; conditions: in vivo; summary of the method: as §1
Mus musculus [7] = assay: Anticonvulsant activity in mouse assessed as protection against maximal electroshock-induced seizures at 100 mg/kg, ip after 4 hrs; assay type: functional, organism-based; design: dose 100 mg/kg; summary of the method: as §2
Mus musculus [8] = assay: Neurotoxicity in mouse at 30 mg/kg, ip after 4 hrs by 6Hz psychomotor seizure test; assay type: toxicity, organism-based; design: dose 30 mg/kg, route intraperitoneal; conditions: in vivo; summary of the method: as §1
Mus musculus [9] = assay: Anticonvulsant activity in mouse assessed as protection against subcutaneous pentylenetetrazole-induced seizures at 100 mg/kg, ip after 4 hrs; assay type: functional, organism-based; design: dose 100 mg/kg
Mus musculus [10] = assay: Neurotoxicity in mouse at 30 mg/kg, ip after 0.5 hrs by 6Hz psychomotor seizure test; assay type: toxicity, organism-based; design: dose 30 mg/kg, route intraperitoneal; conditions: in vivo; summary of the method: as §1
Mus musculus [11] = assay: Neurotoxicity in mouse at 100 mg/kg, ip after 6 hrs by 6Hz psychomotor seizure test; assay type: toxicity, organism-based; design: dose 100 mg/kg, route intraperitoneal; conditions: in vivo; summary of the method: as §1
Mus musculus [12] = assay: Anticonvulsant activity in mouse assessed as protection against maximal electroshock-induced seizures at 30 mg/kg, ip after 0.5 hrs; assay type: functional, organism-based; design: dose 30 mg/kg; summary of the method: as §2
Mus musculus [13] = assay: Anticonvulsant activity in mouse assessed as protection against maximal electroshock-induced seizures at 30 mg/kg, ip after 0.25 hrs; assay type: functional, organism-based; design: dose 30 mg/kg; summary of the method: as §2
Mus musculus [14] = assay: Neurotoxicity in mouse at 100 mg/kg, ip after 2 hrs by 6Hz psychomotor seizure test; assay type: toxicity, organism-based; design: dose 100 mg/kg, route intraperitoneal; conditions: in vivo; summary of the method: as §1
Mus musculus [15] = assay: Anticonvulsant activity in mouse assessed as protection against maximal electroshock-induced seizures at 30 mg/kg, ip after 4 hrs; assay type: functional, organism-based; design: dose 30 mg/kg; summary of the method: as §2
Mus musculus [16] = assay: Neurotoxicity in mouse at 300 mg/kg, ip after 4 hrs by 6Hz psychomotor seizure test; assay type: toxicity, organism-based; design: dose 300 mg/kg, route intraperitoneal; conditions: in vivo; summary of the method: as §1
Mus musculus [17] = assay: Anticonvulsant activity in mouse assessed as protection against maximal electroshock-induced seizures at 100 mg/kg, ip after 0.5 hrs; assay type: functional, organism-based; design: dose 100 mg/kg; summary of the method: as §2
Mus musculus [18] = assay: Anticonvulsant activity in mouse assessed as protection against maximal electroshock-induced seizures at 30 mg/kg, ip after 6 hrs; assay type: functional, organism-based; design: dose 30 mg/kg; summary of the method: as §2
Mus musculus [19] = assay: Anticonvulsant activity in mouse assessed as protection against maximal electroshock-induced seizures at 30 mg/kg, ip after 1 hr; assay type: functional, organism-based; design: dose 30 mg/kg; summary of the method: as §2
Mus musculus [20] = assay: Neurotoxicity in mouse at 100 mg/kg, ip after 4 hrs by 6Hz psychomotor seizure test; assay type: toxicity, organism-based; design: dose 100 mg/kg, route intraperitoneal; conditions: in vivo; summary of the method: as §1
Mus musculus [21] = assay: Anticonvulsant activity in mouse assessed as protection against subcutaneous pentylenetetrazole-induced seizures at 30 mg/kg, ip after 4 hrs; assay type: functional, organism-based; design: dose 30 mg/kg
Mus musculus [22] = assay: Neurotoxicity in mouse at 100 mg/kg, ip after 0.5 hrs by 6Hz psychomotor seizure test; assay type: toxicity, organism-based; design: dose 100 mg/kg, route intraperitoneal; conditions: in vivo; summary of the method: as §1
Mus musculus [23] = assay: Anticonvulsant activity in mouse assessed as protection against subcutaneous pentylenetetrazole-induced seizures at 100 mg/kg, ip after 0.5 hrs; assay type: functional, organism-based; design: dose 100 mg/kg
Mus musculus [24] = assay: Anticonvulsant activity in mouse assessed as protection against maximal electroshock-induced seizures at 300 mg/kg, ip after 4 hrs; assay type: functional, organism-based; design: dose 300 mg/kg; summary of the method: as §2
Mus musculus [25] = assay: Anticonvulsant activity in mouse assessed as protection against subcutaneous pentylenetetrazole-induced seizures at 300 mg/kg, ip after 4 hrs; assay type: functional, organism-based; design: dose 300 mg/kg

With `CCCc1cc(C(O)C(F)(F)F)ccc1O` (stereo not given) the Activity (Mus musculus [1]) was “Active”, the Activity (Mus musculus [2]) was “inactive” and the Activity (Mus musculus [3]) was “Non-toxic”. For the same compound, the Activity (Mus musculus [4]) was “inactive”, the Activity (Mus musculus [5]) was “Active” and the Activity (Mus musculus [6]) was “Non-toxic”. The Activity (Mus musculus [7]) was “inactive”, the Activity (Mus musculus [8]) was “Non-toxic” and the Activity (Mus musculus [9]) was “inactive”. The Activity (Mus musculus [10]) was “Non-toxic”, the Activity (Mus musculus [11]) was “Non-toxic” and the Activity (Mus musculus [12]) was “inactive”. For the same compound, the Activity (Mus musculus [13]) was “inactive”, the Activity (Mus musculus [14]) was “Non-toxic” and the Activity (Mus musculus [15]) was “inactive”. For the same compound, the Activity (Mus musculus [16]) was “Non-toxic”, the Activity (Mus musculus [17]) was “inactive” and the Activity (Mus musculus [18]) was “inactive”. For the same compound, the Activity (Mus musculus [19]) was “inactive”, the Activity (Mus musculus [20]) was “Non-toxic” and the Activity (Mus musculus [21]) was “inactive”. The Activity (Mus musculus [22]) was “Non-toxic”, the Activity (Mus musculus [23]) was “inactive” and the Activity (Mus musculus [24]) was “Active”. The Activity (Mus musculus [25]) was “inactive”.
